According to ChEMBL document CHEMBL3102821, “Lignans from the aerial parts of Saururus chinensis: isolation, structural characterization, and their effects on platelet aggregation” (J Nat Prod, 2014):
Active and inactive are the calls of the source. The calls are words filed in the database; no cut-off is given here.

Assays:
[1] = Antiplatelet activity against New Zealand white rabbit platelets assessed as inhibition of PAF-induced platelet aggregation preincubated at 10 uM for 2 mins before challenge […] by spectrophotometry; assay type: functional; settings: Oryctolagus cuniculus
In short: (§1)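 Washed rabbit platelets: PRP made with 5 mM EDTA (final), then washed in Ca2+-free Tyrode's with 0.35% BSA, heparin and apyrase at 37 °C for 20 min. Resuspended in Tyrode's with 1 mM Ca2+ at 2.5 × 10^8/mL, stirred at 900 rpm. Sample in DMSO (0.5% final) for 2 min at 37 °C, then ADP 20 μM, AA 100 μM or PAF 10 nM. Read-out: maximal turbidimetric light-transmission rise within 4 min. Inhibition is calculated against vehicle.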

[2] = system: Platelet; test: Prothrombotic activity in New Zealand white rabbit platelets assessed as increase in platelet aggregation at 100 uM by spectrophotometry; assay type: functional, Oryctolagus cuniculus
In short: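 Washed rabbit platelets are prepared the same way: 2.5 × 10^8/mL in Tyrode's with 1 mM Ca2+, stirred at 900 rpm at 37 °C, DMSO fixed at 0.5% final. Compound is added alone, with no agonist. Aggregation is read turbidimetrically as light transmission, with suspension set as 0% and buffer as 100%. The result is reported as % increase in aggregation.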

[3] = Antiplatelet activity against New Zealand white rabbit platelets assessed as inhibition of PAF-induced platelet aggregation preincubated at 100 uM for 2 mins before challenge […] by spectrophotometry; assay type: functional; settings: Oryctolagus cuniculus
In short: (§2)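 Resuspended in Tyrode's with 1 mM Ca2+ at 2.5 × 10^8/mL, stirred at 900 rpm. Sample in DMSO (0.5% final) for 2 min at 37 °C, then ADP 20 μM, AA 100 μM or PAF 10 nM. Read-out: maximal turbidimetric light-transmission rise within 4 min. Inhibition is calculated against vehicle.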

[4] = Antiplatelet activity against New Zealand white rabbit platelets assessed as inhibition of arachidonic acid-induced platelet aggregation preincubated for 2 mins before challenge […] by spectrophotometry; assay type: functional, cell-based; settings: Oryctolagus cuniculus; in short: as §1
[5] = Antiplatelet activity against New Zealand white rabbit platelets assessed as inhibition of ADP-induced platelet aggregation preincubated for 2 mins before challenge […] by spectrophotometry; assay type: functional, cell-based; settings: Oryctolagus cuniculus; in short: as §2
[6] = (§3) Antiplatelet activity against New Zealand white rabbit platelets assessed as inhibition of ADP-induced platelet aggregation preincubated at 100 uM for 2 mins before challenge […] by spectrophotometry; assay type: functional; settings: Oryctolagus cuniculus; in short: as §2
[7] = Antiplatelet activity against New Zealand white rabbit platelets assessed as inhibition of arachidonic acid-induced platelet aggregation preincubated at 100 uM for 2 mins before challenge […] by spectrophotometry; assay type: functional; settings: Oryctolagus cuniculus; in short: as §2
[8] = Antiplatelet activity against New Zealand white rabbit platelets assessed as inhibition of PAF-induced platelet aggregation preincubated for 2 mins before challenge […] by spectrophotometry; assay type: functional, cell-based; settings: Oryctolagus cuniculus; in short: as §1
[9] = cells; settings: Oryctolagus cuniculus, New Zealand white, Platelet, read-out: INH
[10] = system: Platelet; test: as §3; assay type: functional; settings: Oryctolagus cuniculus; in short: as §2

IC50 [5] [µM]	Compound	inhibition at 100 µM [3] [%]	inhibition at 100 µM [6] [%]	inhibition at 100 µM [7] [%]	further results
–	CCCCCCCCCCCCCCCCCCNC(=O)OCC(COP(=O)([O-])OCC[n+]1ccsc1)OC (stereo unspecified)	–	–	–	inhibition at 10 µM [1]: 94.8%
–	C[C@H](Cc1cc2c(cc1O)OCO2)[C@@H](C)Cc1cc2c(cc1O)OCO2	–	–	–	Activity [2]: 49.5%
40.3	C[C@@H]1[C@@H](c2ccc3c(c2)OCO3)c2c(c(O)cc3c2OCO3)C[C@H]1C	0.6	84	83.7	IC50 [4]: 71.4 µM
–	COc1ccc([C@H]2O[C@@H](c3ccc(OC)c(OC)c3)[C@@H](C)[C@H]2C)cc1OC	94.4	51.8	19.4	IC50 [8]: 9.1 µM
28.1	C=CCc1cc(OC)c(O[C@H](C)[C@H](OC(C)=O)c2cc(OC)c(OC)c(OC)c2)c(OC)c1	68.1	84.7	93.5	IC50 [4]: 60.3 µM; IC50 [8]: 79.4 µM
–	COc1cc(C[C@H](C)[C@H](C)Cc2cc3c(cc2O)OCO3)ccc1O (relative stereo)	–	–	–	Activity [2]: 66.1%
–	COc1cc(C[C@H](C)[C@H](C)Cc2cc3c(cc2O)OCO3)c(O)cc1O (relative stereo)	11.7	68.2	90.9	–
–	COc1cc(O)c(C[C@H](C)[C@H](C)Cc2cc3c(cc2O)OCO3)cc1OC (relative stereo)	7	71.5	73	–
30	COc1cc(OC)c(C[C@H](C)[C@H](C)Cc2cc3c(cc2O)OCO3)cc1O (relative stereo)	26.7	85.2	96.8	IC50 [4]: 29.4 µM
9.8	COC1=CC(=O)C(C[C@H](C)[C@H](C)Cc2cc3c(cc2O)OCO3)=CC1=O (relative stereo)	92	90.4	98.7	IC50 [4]: 14 µM; IC50 [8]: 61.7 µM
–	COc1ccc([C@@H]2O[C@H](c3cc(OC)c4c(c3)OCO4)[C@@H](C)[C@@H]2C)cc1OC (relative stereo)	42	19.1	54.4	–
56	COc1ccc([C@H]2O[C@@H](c3cc(OC)c4c(c3)OCO4)[C@H](C)[C@@H]2C)cc1OC (relative stereo)	98.9	75.6	80.3	IC50 [4]: 85 µM; IC50 [8]: 37.2 µM
–	COc1cc(C[C@@H](C)[C@H](C)Cc2ccc(O)c(OC)c2)ccc1O [(-)-DIHYDROGUAIARETICACID]	–	–	–	Activity [2]: 76.4%
50.6	C/C=C/c1cc(OC)c2c(c1)[C@H](C)[C@@H](c1ccc3c(c1)OCO3)O2 [(-)-LICARIN B]	5.3	86.7	42.5	–
–	CC(=O)Oc1ccccc1C(=O)O [ASPIRIN]	–	–	99.7	–
–	COC(=O)[C@H](c1ccccc1Cl)N1CCc2sccc2C1 [CLOPIDOGREL]	–	–	–	inhibition at 30 µM [9]: 80.2%
–	C/C=C/c1cc(OC)c2c(c1)[C@H](C)[C@@H](c1ccc(O)c(OC)c1)O2 [LICARIN A]	–	–	–	Activity [2]: 66.8%
–	C[C@@H]1O[C@@H](Oc2c(-c3ccc(O)c(O)c3)oc3cc(O)cc(O)c3c2=O)[C@H](O)[C@H](O)[C@H]1O [QUERCITRIN]	6.8	83.1	21.8	–
34.6	CC(Cc1cc2c(cc1O)OCO2)C(C)C(=O)c1ccc2c(c1)OCO2 (stereo unspecified) [SAUCERNEOL G]	3.9	90.9	94.1	IC50 [4]: 25.9 µM
–	C[C@@H]1[C@H]2c3cc4c(cc3O[C@@]35OCOC3=CC(=O)[C@H](C[C@H]1C)[C@H]25)OCO4 [SAUCHINONE A]	23.6	48.2	28.2	–
–	C[C@@H]1[C@H]2c3cc4c(cc3O[C@@]35OCOC3=CC(=O)[C@H](C[C@H]1C)[C@@H]25)OCO4 [SAUCHINONE]	11.8	–	10.7	inhibition [10]: inactive
